# Measured values collected from several papers.
# Each line is one published result; the experiments were not run side by side.
# Read-out: cell growth or viability
Structure (SMILES),cell line,method,tested at,time,setting,endpoint,result
COc1cc2c3c(n(CCCN4CCOCC4)c(=O)c2cc1OC)-c1nc2c(cc1C3=O)OCO2,SK-N-MC,MTS,,72 h,,IC50,698 nM
Nc1ccc(/C=C/C(=O)N2CCc3c(oc4c(-c5ccc(F)cc5)cc(-c5ccc(C(=O)N6CCOCC6)nn5)cc34)C2)cn1,Pan02,CCK-8,,72 h,,IC50,570 nM
CCN(CC)Cc1cc(Nc2ccnc3cc(Cl)ccc23)ccc1O,SH-SY5Y,resazurin,,,,IC50,17000 nM
CC(C)(C)c1cnc(CSc2cnc(NC(=O)C3CCN(CCCCCCCCSc4cccc5c4CN(C4CCC(=O)NC4=O)C5=O)CC3)s2)o1 (stereo not drawn),HuT78,trypan blue,1 µM,48 h,,viability,10.5%
CCN(CC)CCCC(C)Nc1ccnc2cc(Cl)ccc12 (stereo not drawn),SH-SY5Y,resazurin,,,,IC50,44000 nM
COc1cc2c3c(n(CCCNCCO)c(=O)c2cc1OC)-c1nc2c(cc1C3=O)OCO2,SK-N-MC,MTS,,72 h,,IC50,173 nM
C#Cc1nc(C2=C(C)C(O)CC2)cs1 (stereo not drawn),HT-1080,,,,,CC50,960 nM
CCNCCCn1c2c(c3cc(OC)c(OC)cc3c1=O)C(=O)c1cc3c(nc1-2)OCO3,SK-N-MC,MTS,,72 h,,IC50,137 nM
C[C@H]1[C@H](OC(=O)CCC(=O)O)O[C@@H]2O[C@@]3(C)CC[C@H]4[C@H](C)CC[C@@H]1[C@@]24OO3,SH-SY5Y,resazurin,,,,IC50,4600 nM
CC(C)(C)c1cnc(CSc2cnc(NC(=O)C3CCN(CCCCCSc4cccc5c4CN(C4CCC(=O)NC4=O)C5=O)CC3)s2)o1 (stereo not drawn),HuT78,trypan blue,0.5 µM,48 h,,viability,13.4%
OC(c1cc(C(F)(F)F)nc2c(C(F)(F)F)cccc12)C1CCCCN1 (stereo not drawn),SH-SY5Y,resazurin,,,,IC50,8000 nM
Nc1ccc(/C=C/C(=O)NCc2cc3cc(-c4ccc(C(=O)N5CCC(F)(F)CC5)cc4)cc(-c4ccc(F)cc4)c3o2)cn1,Pan02,CCK-8,,72 h,,IC50,1640 nM
CC1(C)CCC(CN2CCN(c3ccc(C(=O)NS(=O)(=O)c4ccc(NCC5CCOCC5)c([N+](=O)[O-])c4)c(Oc4cnc5[nH]ccc5c4)c3)CC2)=C(c2ccc(Cl)cc2)C1,MM.1R,ATP luminescence,,48 h,,IC50,7460 nM
C=C(F)C(=O)N1CCN(c2nc(OC[C@@H]3CCCN3C)nc3c2CCN(c2cccc4cccc(Cl)c24)C3)C[C@@H]1CC#N,Lu-99,ATP luminescence,,,3D culture,IC50,21.3 nM
C=CC(=O)NC1CCN(c2ncc3ncnc(Nc4ccc(Oc5ccc6c(c5)ncn6C)c(C)c4)c3n2)CC1,SNU668,,,,,EC50,34.9 nM
